According to ChEMBL document CHEMBL2331279, “Rational design and synthesis of 4-substituted 2-pyridin-2-ylamides with inhibitory effects on SH2 domain-containing inositol 5'-phosphatase 2 (SHIP2)” (Eur J Med Chem, 2013):

How the values were obtained:
[1] = tested on: Mus musculus; experiment: Toxicity in C57BL/6J mouse assessed as serum insulin level at 300 mg/kg, po bid for 12 to 13 days measured on day 15 (reference value: 0.25 +/-0.11 ng/ml); type: organism-based; design: dose 300 mg/kg, route oral; details: in vivo
[2] = tested on: Mus musculus; experiment: Toxicity in db/db mouse assessed as epididymal white adipose tissue weight at 300 mg/kg, po bid for 12 to 13 days measured on day 12 to 13 (reference value: 1.82 +/-0.1 gms); type: organism-based; design: dose 300 mg/kg, route oral; details: in vivo
[3] = tested on: Mus musculus; experiment: Toxicity in C57BL/6J mouse assessed as food intake at 300 mg/kg, po bid for 12 to 13 days measured on day 10 (reference value: 3.72 +/-0.23 gms/day); type: organism-based; design: dose 300 mg/kg, route oral; details: in vivo
[4] = tested on: Mus musculus; experiment: Toxicity in db/db mouse assessed as liver weight at 300 mg/kg, po bid for 12 to 13 days measured on day 12 to 13 (reference value: 1.57 +/-0.04 gms); type: organism-based; design: dose 300 mg/kg, route oral; details: in vivo
[5] = tested on: Mus musculus; experiment: Toxicity in C57BL/6J mouse assessed as liver weight at 300 mg/kg, po bid for 12 to 13 days measured on day 15 (reference value: 0.74 +/-0.03 gms); type: organism-based; design: dose 300 mg/kg, route oral; details: in vivo
[6] = tested on: Mus musculus; experiment: Toxicity in C57BL/6J mouse assessed as body weight at 300 mg/kg, po bid for 12 to 13 days measured on day 10 (reference value: 23.2 +/-0.4 gms); type: organism-based; design: dose 300 mg/kg, route oral; details: in vivo
[7] = biological target: T1, Phosphatidylinositol 3,4,5-trisphosphate 5-phosphatase 2 (Mus musculus) (UniProt Q6P549); experiment: Inhibition of SHIP2 in TNF alpha-treated mouse 3T3L1 cells assessed as potentiation of insulin-stimulated Akt phosphorylation at Thr308 at 10 uM treated for 15 mins after TNF alpha challenge for 16 hrs and prior to insulin stimulation measured after 2 hrs by Western blot analysis relative to untreated control; type: cell-based; details: 3T3-L1
T1 sequence (whole entry): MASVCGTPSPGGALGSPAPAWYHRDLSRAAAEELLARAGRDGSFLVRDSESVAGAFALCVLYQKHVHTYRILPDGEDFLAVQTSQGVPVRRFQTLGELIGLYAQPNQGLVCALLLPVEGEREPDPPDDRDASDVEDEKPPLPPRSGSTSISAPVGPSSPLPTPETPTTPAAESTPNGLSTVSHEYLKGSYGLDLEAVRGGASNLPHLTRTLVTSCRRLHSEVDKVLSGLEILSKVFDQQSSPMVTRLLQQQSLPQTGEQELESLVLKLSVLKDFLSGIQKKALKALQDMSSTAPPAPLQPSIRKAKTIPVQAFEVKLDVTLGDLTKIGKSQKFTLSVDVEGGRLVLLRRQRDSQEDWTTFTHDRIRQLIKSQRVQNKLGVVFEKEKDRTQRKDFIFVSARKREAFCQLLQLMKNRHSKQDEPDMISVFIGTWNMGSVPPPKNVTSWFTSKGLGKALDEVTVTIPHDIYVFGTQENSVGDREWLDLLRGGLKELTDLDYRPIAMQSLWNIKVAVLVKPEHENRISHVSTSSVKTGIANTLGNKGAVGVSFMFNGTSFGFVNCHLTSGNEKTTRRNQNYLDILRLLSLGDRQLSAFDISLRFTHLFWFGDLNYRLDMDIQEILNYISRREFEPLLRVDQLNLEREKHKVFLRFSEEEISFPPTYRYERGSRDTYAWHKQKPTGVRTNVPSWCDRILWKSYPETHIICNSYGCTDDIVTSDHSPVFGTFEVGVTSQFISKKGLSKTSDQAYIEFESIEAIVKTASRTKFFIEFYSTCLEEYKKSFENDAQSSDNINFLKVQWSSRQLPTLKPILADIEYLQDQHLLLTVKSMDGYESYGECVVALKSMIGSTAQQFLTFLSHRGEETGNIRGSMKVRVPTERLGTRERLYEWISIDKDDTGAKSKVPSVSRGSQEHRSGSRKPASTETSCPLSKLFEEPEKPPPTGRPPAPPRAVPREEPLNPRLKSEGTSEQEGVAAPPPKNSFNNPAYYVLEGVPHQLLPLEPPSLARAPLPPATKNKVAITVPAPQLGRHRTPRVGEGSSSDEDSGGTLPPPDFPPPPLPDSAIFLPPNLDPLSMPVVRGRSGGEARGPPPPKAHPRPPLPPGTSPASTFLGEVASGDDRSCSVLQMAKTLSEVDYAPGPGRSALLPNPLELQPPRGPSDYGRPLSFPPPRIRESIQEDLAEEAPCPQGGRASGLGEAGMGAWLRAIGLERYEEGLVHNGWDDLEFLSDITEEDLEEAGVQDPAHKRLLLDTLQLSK
Method in brief: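 3T3-L1 fibroblasts differentiated into adipocytes, then serum-starved 16 h with TNFα 20 ng/mL. Treated with compound 10 µM or 0.1% DMSO for 15 min, then stimulated with 17 nM insulin at 37 °C for 2 h. Cells lysed on ice at pH 7.5 and Thr308 phospho-Akt measured by western blot. Results given as fold change versus TNFα+insulin control. Mean ± SE.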

[8] = tested on: Mus musculus; experiment: Toxicity in C57BL/6J mouse assessed as epididymal white adipose tissue weight at 300 mg/kg, po bid for 12 to 13 days measured on day 15 (reference value: 0.03 +/-0.0 gms); type: organism-based; design: dose 300 mg/kg, route oral; details: in vivo
[9] = tested on: Mus musculus; experiment: Toxicity in db/db mouse assessed as body weight at 300 mg/kg, po bid for 12 to 13 days measured on day 10 (reference value: 39.2 +/-0.6 gms); type: organism-based; design: dose 300 mg/kg, route oral; details: in vivo

For `O=C(Cc1c(F)cccc1F)Nc1cc(OCc2ccc(Cl)cc2)ccn1`, the Activity [1] was 0.21 ng/mL, the Activity [2] was 1.86 g and the Activity [3] was 3.94 g/day. The Activity [4] was 1.67 g, the Activity [5] was 0.86 g and the Activity [6] was 23.4 g. The fold change (FC) [7] was 1.3, the Activity [8] was 0.02 g and the Activity [9] was 39.4 g.

`C[C@H](NC(=O)c1sccc1OCc1ccc(Cl)cc1)c1ccccc1` gave an Activity [1] of 0.1 ng/mL, an Activity [2] of 1.75 g and an Activity [3] of 4.1 g/day. For the same molecule, the Activity [4] was 1.8 g, the Activity [5] was 0.73 g and the Activity [6] was 23 g. For the same molecule, the fold change (FC) [7] was 1.2, the Activity [8] was 0.02 g and the Activity [9] was 40.1 g.
